Results from different studies.
Lines come from different studies, so protocols differ.
Target: High affinity nerve growth factor receptor (NTRK1, Homo sapiens, UniProt P04629)

| SMILES | assay | conditions | measurement | value |
| --- | --- | --- | --- | --- |
| O=C1Nc2ccc(Cl)cc2C1=Cc1cc(Cl)c(O)c(Cl)c1 | cell-free assay | 0.5 µM | remaining signal | 87.4% |
| Cc1ccc(C(=O)Nc2ccc(CN3CCN(C)CC3)c(C(F)(F)F)c2)cc1C#Cc1cnc2cccnn12 | cell-free assay | 23.5 nM | remaining signal | 26% |
| Cc1sc(C(=O)NC2COC2)cc1-n1cc(NC(=O)Nc2c(F)cccc2Cl)cn1 | enzyme activity, inhibitor | 10 µM | remaining activity | 81% |
| C[C@@H]1CN(c2cc(-c3n[nH]c4ccc(OC5(C)CC5)cc34)ncn2)C[C@H](C)O1 | cell-free assay, competition with immobilised ligand | 0.1 µM | remaining binding | 73% |
| Cc1cnc(NC2CCOCC2)nc1-n1cnc(C(=O)NC(CN)c2cc(F)cc(Cl)c2)c1 (stereo not drawn) | enzyme activity, inhibitor, radiometric | 1 µM | remaining activity | 100% |
| Cc1ccc(C(=O)NCc2ccsc2)cc1C#Cc1cn(C(C)C)c2ncnc(N)c12 | enzyme activity, inhibitor | 1 µM | activity vs control | 74% |
| O=C(Nc1ccc(Br)cc1)Nc1cccc(C(=O)Nc2ccc3[nH]ncc3c2)c1 | enzyme activity, inhibitor, FRET | 1 µM | inhibition | 50.5% |
| FC(F)(F)Oc1cccc(-c2cnc3ccc(-c4ccncc4)nn23)c1 | enzyme activity, inhibitor, radiometric | 1 µM | activity vs control | 16% |
| O=C(Nc1cccc(Cl)c1)Nc1cccc(C(=O)Nc2ccc3[nH]ncc3c2)c1 | enzyme activity, inhibitor, FRET | 1 µM | inhibition | 47.4% |
| CN(C)C(=O)Cn1cc(-c2nc(C3(c4ccc(-c5cnc(N)nc5)cc4)CC3)no2)cn1 | cell-free assay, competition with immobilised ligand | 1 µM | remaining binding | 100% |
| COc1cc(Nc2cnc(C#N)c(O[C@H](C)CN(C)C)n2)ncc1-c1cnn(C)c1 | enzyme activity, inhibitor, radiometric | 10 µM | remaining activity | 28% |
| CC(C)(O)[C@H]1CC[C@H](Nc2ccc3ncc(-c4cccc(C(F)(F)F)c4)n3n2)CC1 | enzyme activity, inhibitor | 1 µM | remaining activity | 21.9% |
| COc1ccc2c(c1)O[C@H](c1ccc(OC)c(OC)c1)C[C@@H]2NC(=O)C1(c2ccc3c(c2)OC(F)(F)O3)CC1 | cell-free assay, competition with immobilised ligand | 1 µM | remaining binding | 100% |
| Oc1cccc(-c2nc(N3CCOCC3)c3oc4ncccc4c3n2)c1 | enzyme activity, inhibitor | 10 µM | remaining activity | 93% |
| CCN(CC)CCNC(=O)c1c(C)[nH]c(/C=C2\C(=O)Nc3ccc(F)cc32)c1C | enzyme activity, inhibitor | 1 µM | remaining activity | 2% |
| O=C(Nc1ccc2[nH]ncc2c1)c1cccc(NC(=O)c2cc(C(F)(F)F)ccc2F)c1 | enzyme activity, inhibitor, FRET | 1 µM | inhibition | 34% |
| Cc1cc(NC(=O)c2cccc3cc(-c4cccc5[nH]nc(N)c45)ccc23)ccc1F | enzyme activity, inhibitor | 0.1 µM | activity vs control | 121% |
| Cc1c(NC(=O)c2cc(C(N)=O)nc3cc(F)ccc23)c(C(F)(F)F)nn1Cc1ccc(C#N)cc1 | cell-free assay, competition with immobilised ligand | 1 µM | remaining binding | 83% |
| CN(C)C1CCN(CC#Cc2nn(C3CCCC3)c3nc(NCc4ccccc4)ncc23)C1 (stereo not drawn) | enzyme activity, inhibitor, FRET | 1 µM | inhibition | 17% |
| CNC(=O)c1ccc(Nc2ncc(C(F)(F)F)c(NCc3nccnc3N(C)S(C)(=O)=O)n2)cc1 | binding, competition with immobilised ligand | 1 µM | remaining binding | 13% |
| CC(C)(C)c1nc2c(s1)c1nc(N)ncc1c1ccc(NS(=O)(=O)c3c(F)cccc3F)c(F)c12 | enzyme activity, inhibitor, radiometric | 1 µM | remaining activity | 54% |
| CCCOc1ccc([C@H]2[C@H](C(=O)O)[C@@H](c3ccc4c(c3)OCO4)CN2CC(=O)Nc2c(CC)cccc2CC)cc1 | cell-free assay, competition with immobilised ligand | 1 µM | remaining binding | 84% |
| O=C(Cc1ccc(C(F)(F)F)cc1)Nc1cccc(C(=O)Nc2ccc3[nH]ncc3c2)c1 | enzyme activity, inhibitor, FRET | 1 µM | inhibition | 46% |
| CCC(=N\O)/C(C)=C/c1ccc(F)cc1 | cell-free assay, competition with immobilised ligand | 1 µM | remaining binding | 83% |
| O=C(Nc1ccc(F)cc1)Nc1cccc(C(=O)Nc2ccc3[nH]ncc3c2)c1 | enzyme activity, inhibitor, FRET | 1 µM | inhibition | 63.2% |
| CNC(=O)Nc1ccc2c(c1)CC[C@@]21OC(=O)N(CC(=O)N(Cc2ccc(F)cc2)[C@@H](C)C(F)(F)F)C1=O | cell-free assay, competition with immobilised ligand | 1 µM | remaining binding | 81% |
| Nc1ncnc2occ(-c3ccc(NC(=O)Nc4cc(C(F)(F)F)ccc4F)cc3)c12 | cell-free assay | 20 µM | remaining signal | 0% |
| Cc1[nH]c(/C=C2\C(=O)Nc3ccc(F)cc32)c(C)c1C(=O)N[C@H]1CCN(C(=O)N(C)C)C1 | enzyme activity, inhibitor | 1 µM | remaining activity | 5% |
| O=C(Nc1cccc(C(=O)Nc2ccc3[nH]ncc3c2)c1)Nc1ccccc1Cl | enzyme activity, inhibitor, FRET | 1 µM | inhibition | 37.7% |
| N#CCCc1ccc2c(c1)-c1[nH]c3ccc([N+](=O)[O-])cc3c1CC(=O)N2 | cell-free assay | 0.5 µM | remaining signal | 115% |
